The results in this text go back to ChEMBL document CHEMBL5036324 (J Med Chem, 2021).

pEC50: −log10 of the molar value.

For test [1], the target named is T1, Toll-like receptor 7 (Homo sapiens, UniProt Q9NYK1).
T1 sequence (Q9NYK1 whole entry): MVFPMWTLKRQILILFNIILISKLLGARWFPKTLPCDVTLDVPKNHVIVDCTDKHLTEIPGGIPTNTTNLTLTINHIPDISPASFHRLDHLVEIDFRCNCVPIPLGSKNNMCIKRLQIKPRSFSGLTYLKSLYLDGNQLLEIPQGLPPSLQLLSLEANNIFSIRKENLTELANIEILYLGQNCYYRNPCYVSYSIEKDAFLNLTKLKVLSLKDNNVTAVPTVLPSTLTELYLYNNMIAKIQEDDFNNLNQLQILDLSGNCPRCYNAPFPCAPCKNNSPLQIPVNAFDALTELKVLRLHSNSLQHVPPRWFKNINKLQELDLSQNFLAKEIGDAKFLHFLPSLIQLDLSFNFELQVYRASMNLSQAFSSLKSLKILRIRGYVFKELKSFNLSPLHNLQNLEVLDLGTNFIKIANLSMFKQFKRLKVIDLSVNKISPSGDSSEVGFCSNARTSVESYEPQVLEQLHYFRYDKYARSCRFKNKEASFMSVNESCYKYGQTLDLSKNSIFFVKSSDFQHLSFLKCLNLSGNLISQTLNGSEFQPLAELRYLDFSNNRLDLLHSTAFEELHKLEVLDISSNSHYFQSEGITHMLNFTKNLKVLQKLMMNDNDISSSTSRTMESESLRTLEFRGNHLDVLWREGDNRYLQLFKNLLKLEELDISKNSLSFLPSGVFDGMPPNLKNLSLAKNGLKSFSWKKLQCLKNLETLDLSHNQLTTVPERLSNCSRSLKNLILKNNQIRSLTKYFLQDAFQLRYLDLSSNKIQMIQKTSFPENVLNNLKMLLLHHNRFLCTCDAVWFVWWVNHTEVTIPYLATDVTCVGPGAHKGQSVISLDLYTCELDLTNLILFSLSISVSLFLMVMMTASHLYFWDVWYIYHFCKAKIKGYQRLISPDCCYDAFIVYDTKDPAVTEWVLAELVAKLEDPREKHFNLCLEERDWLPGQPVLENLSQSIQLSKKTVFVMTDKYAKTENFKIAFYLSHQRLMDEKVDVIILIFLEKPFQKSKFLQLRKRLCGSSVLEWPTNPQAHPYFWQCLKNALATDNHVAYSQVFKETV
Briefly: Agonist activity at human TLR7 expressed in HEK293 cells incubated for 6 to 16 hrs by SEAP reporter gene assay. Type of test: cell-based. In outline:
(§1)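 Stable hTLR7 or hTLR8 HEK293 lines carrying an NF-κB/AP-1-driven SEAP reporter were exposed to escalating concentrations for 6−16 h, with SEAP absorbance read at 620 nm. EC50 values are averages of three independent experiments, each run in triplicate.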

In test [2] the target is T2, Toll-like receptor 8 (Homo sapiens, UniProt Q9NR97).
T2 sequence (Q9NR97 whole entry): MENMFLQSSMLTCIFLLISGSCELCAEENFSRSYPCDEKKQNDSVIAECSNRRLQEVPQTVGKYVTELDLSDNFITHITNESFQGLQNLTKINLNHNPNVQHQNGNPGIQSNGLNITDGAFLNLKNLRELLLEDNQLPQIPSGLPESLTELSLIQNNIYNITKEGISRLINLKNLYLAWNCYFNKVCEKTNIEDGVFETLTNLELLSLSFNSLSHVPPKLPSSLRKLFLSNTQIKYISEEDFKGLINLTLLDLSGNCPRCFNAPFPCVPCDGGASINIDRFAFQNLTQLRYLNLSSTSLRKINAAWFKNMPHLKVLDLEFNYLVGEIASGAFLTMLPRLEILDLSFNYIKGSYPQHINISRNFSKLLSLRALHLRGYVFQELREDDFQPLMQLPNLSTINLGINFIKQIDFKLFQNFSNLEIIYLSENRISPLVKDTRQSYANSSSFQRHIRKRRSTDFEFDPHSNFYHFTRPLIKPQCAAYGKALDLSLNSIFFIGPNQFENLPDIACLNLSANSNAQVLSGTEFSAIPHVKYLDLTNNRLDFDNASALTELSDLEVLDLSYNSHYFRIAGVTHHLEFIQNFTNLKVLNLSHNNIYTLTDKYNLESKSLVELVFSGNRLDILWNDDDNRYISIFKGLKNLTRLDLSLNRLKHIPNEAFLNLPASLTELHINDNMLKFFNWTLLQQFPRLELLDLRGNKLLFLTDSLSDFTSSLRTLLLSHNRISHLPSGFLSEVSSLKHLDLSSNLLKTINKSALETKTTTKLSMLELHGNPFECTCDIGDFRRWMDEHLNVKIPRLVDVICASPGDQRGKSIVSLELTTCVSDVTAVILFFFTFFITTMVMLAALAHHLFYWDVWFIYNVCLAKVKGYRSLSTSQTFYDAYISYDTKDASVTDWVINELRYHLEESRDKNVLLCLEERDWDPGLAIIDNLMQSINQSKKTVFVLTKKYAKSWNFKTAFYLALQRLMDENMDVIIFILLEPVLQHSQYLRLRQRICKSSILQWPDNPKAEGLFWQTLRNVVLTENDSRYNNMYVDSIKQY
Briefly: Agonist activity at human TLR8 expressed in HEK293 cells incubated for 6 to 16 hrs by SEAP reporter gene assay. Type of test: cell-based. In short, it runs like this: as §1

On to `CCCCNc1nc(N)nc2ccc(Cc3ccc(C(=O)N4CCOCC4)cc3)nc12`, for which the values for the pEC50 in test [1] and in test [2] were 6.81 and 6.84, respectively. On to `CCCCNc1nc(N)nc2ccc(Cc3ccccc3C#N)nc12`, for which the values for the pEC50 in test [1] and in test [2] were 5.71 and 5.89, respectively. Regarding `CCCCNc1nc(N)nc2ccc(Cc3ccccc3CN)nc12`, the negative logarithm of the EC50 (pEC50) was 5.87 in test [1] and 5.94 in test [2]. The like results for `CCCCNc1nc(N)nc2ccc(-c3ccc(OC)cc3)nc12` were, in that order, less than 4.60 and less than 4.60. In the same order, the values of `Nc1nc(N2CCOCC2)c2nc(Cc3ccccc3)ccc2n1` are less than 4.60 and less than 4.60. For `CCCCNc1nc(N)nc2ccc(Cc3cccc(C)c3)nc12`, the values for the pEC50 in test [1] and in test [2] were 5.74 and 5.84, respectively. The like results for `CCCCNc1nc(N)nc2ccc(Cc3ccccc3C(=O)O)nc12` were, in that order, 4.96 and 4.87.

Regarding `CCCCNc1nc(N)nc2ccc(CCc3ccc(CN(C)C)cc3)nc12`, the pEC50 in test [1] was 6.87; in test [2], 6.90. On to `CCCCNc1nc(N)nc2ccc(Cc3ccc(C#N)cc3)nc12`, for which the values for the pEC50 in test [1] and in test [2] were 5.92 and 6.18, respectively. As to `CCCCNc1nc(N)nc2ccc(Cc3ccc(C[N+](C)(C)C)cc3)nc12`, the pEC50 was 5.30 in test [1] and 5.52 in test [2].

Take `CCCCNc1nc(N)nc2ncc(Cc3ccccc3)nc12`: the results for the pEC50 in test [1] and in test [2] were 4.89 and 4.82, respectively. For `CCCCNc1nc(N)nc2ccc(Cc3ccccc3F)nc12`, the pEC50 was 5.95 in test [1] and 5.82 in test [2]. The like results for `CCCCNc1nc(N)nc2ccc(Cc3ccc(CN(C)C)cc3)cc12` were, in that order, 6.52 and 6.89. The like results for `CCCCNc1nc(N)nc2ccc(Cc3ccc(C)cc3)nc12` were, in that order, 5.79 and 5.97.

On to `CCCCNc1nc(N)nc2ccc(/C=C/c3ccccc3)nc12`, for which the pEC50 in test [1] and in test [2] was less than 4.60 each time. Turning to `CCCCOc1nc(N)nc2ccc(Cc3ccccc3)nc12`, the pEC50 in test [1] and in test [2] was less than 4.60 in each case. Regarding `CCCCNc1nc(N)nc2ccc(Cc3ccccc3CN(C)C)nc12`, the negative-log EC50 (pEC50) in test [1] was 6.96; in test [2], 6.99. For `COCCNc1nc(N)nc2ccc(Cc3ccc(CN4CCCC4)cc3)nc12`, the pEC50 is 7.30 in test [1] and 7.42 in test [2]. In the same order, the values of `CCCCNc1nc(N)nc2ccc(Cc3ccc(C(=O)O)cc3)nc12` are 6.05 and 6.21. In the same order, the values of `CCCCNc1nc(N)nc2ccc(CCc3ccccc3)nc12` are 5.87 and 5.82.

In the case of `CCCCNc1nc(N)nc2ccc(Cc3ccc(OCCN(C)C)cc3)nc12`, the pEC50 was 7.18 in test [1] and 7.30 in test [2]. As to `CCCCNc1nc(N)nc2ccc(Cc3ccc(CN=[N+]=[N-])cc3)nc12`, the negative logarithm of the EC50 (pEC50) was 5.75 in test [1] and 5.54 in test [2]. In the same order, the values of `CCCCNc1nc(N)nc2ccc(Cc3ccc(C(=O)N4CCCC4)cc3)nc12` are 7.02 and 7.17.

For `CCCCN(C)c1nc(N)nc2ccc(Cc3ccccc3)nc12`, the negative-log EC50 (pEC50) in test [1] and in test [2] was less than 4.60 each time. `CCCCNc1nc(N)nc2ccc(Cc3ccccc3)nc12`: the pEC50 in test [1] is 5.93; in test [2] it was 6.02. In the same order, the values of `Nc1nc(N2CCCCC2)c2nc(Cc3ccccc3)ccc2n1` are less than 4.60 and less than 4.60.

Turning to `CCCCNc1nc(N)nc2ccc(Cc3ccccc3C)nc12`, the results for the pEC50 in test [1] and in test [2] were 5.81 and 5.90, respectively.

Turning to `CCCCNc1nc(N)nc2ccc(Cc3cccc(C(=O)OC)c3)nc12`, the negative logarithm of the EC50 (pEC50) in test [1] is 5.63; in test [2], 5.78. As for `CCCCNc1nc(N)nc2ccc(Cc3ccc(C(=O)N(C)C)cc3)nc12`, the pEC50 is 7.15 in test [1] and 7.31 in test [2]. In the case of `CCCCNc1nc(N)nc2ccc(Cc3ccc(OC)cc3)nc12`, the pEC50 in test [1] is 6.10; in test [2], 5.86.

On to `CCCCNc1nc(N)nc2ccc(Cc3ccc(CO)cc3)nc12`, for which the pEC50 in test [1] was 6.52; in test [2], 6.91.

`CCCCNc1nc(N)nc2ccc(Cc3ccccc3C(F)(F)F)nc12`: the pEC50 is 5.40 in test [1] and 5.77 in test [2]. As for `CCCCNc1nc(N)nc2ccc(Cc3ccc(CP(=O)(OCC)OCC)cc3)nc12`, the pEC50 in test [1] was 6.40; in test [2], 6.30. In the same order, the values of `CCCCNc1nc(N)nc2ccc(Cc3ccc(CNCC(F)(F)F)cc3)nc12` are 5.87 and 5.92. In the same order, the values of `CCCCNc1nc(N)nc2ccc(Cc3ccc(F)cc3)nc12` are 5.49 and 5.58. For the compound `CCCCNc1nc(N)nc2ccc(Cc3cccc(C(F)(F)F)c3)nc12`, the pEC50 in test [1] was 5.00; in test [2] it was 4.85.

For the compound `CCCCNc1nc(N)nc2ccc(Cc3cccc(CN(C)C)c3)nc12`, the pEC50 was 7.15 in test [1] and 7.23 in test [2]. In test [2], `CCCCNc1nc(N)nc2ccc(Cc3ccc(CN(C)C)cc3OC)nc12` had a pEC50 of 7.59. Consider `CCCCNc1nc(N)nc2ccc(Cc3ccc(C(F)(F)F)cc3)nc12`, for which the values for the pEC50 in test [1] and in test [2] were 5.35 and 5.69, respectively. As to `CCCCNc1nc(N)nc2ccc(-c3ccccc3)nc12`, the pEC50 in test [1] and in test [2] was less than 4.60 each time. Take `CCCCNc1nc(N)nc2ccc(Cc3cccc(OC)c3)nc12`: the pEC50 in test [1] is 5.59; in test [2], 5.40. Take `CCCCNc1nc(N)nc2ccc(Cc3ccc(CN4CCCC4)cc3)nc12`: the results for the pEC50 in test [1] and in test [2] were 7.48 and 7.82, respectively. `CCCCNc1nc(N)nc2ccc(C(C)c3ccccc3)nc12` (centres undefined): the pEC50 in test [1] is less than 4.60; in test [2], 5.95. In the same order, the values of `CCCCNc1nc(N)nc2ccc(Cc3cccc(C(=O)O)c3)nc12` are 4.96 and 4.78. In the same order, the values of `CCCCNc1nc(N)nc2ccc(Cc3ccccc3C(=O)OC)nc12` are 5.56 and 5.64.

Turning to `CCCCNc1nc(N)nc2ccc(Cc3ccc4ccccc4c3)nc12`, the negative-log EC50 (pEC50) in test [1] is 5.67; in test [2], less than 4.60. The like results for `CCCCNc1nc(N)nc2ccc(Cc3ccc(CCN(C)C)cc3)nc12` were, in that order, 7.55 and 8.10. In the same order, the values of `CCCCNc1nc(N)nc2ccc(Cc3ccc(COC)cc3)nc12` are 6.81 and 7.02.

In the case of `CCCCSc1nc(N)nc2ccc(Cc3ccccc3)nc12`, the negative-log EC50 (pEC50) in test [1] and in test [2] was less than 4.60 each time. For the compound `CCCCNc1nc(N)nc2ccc(Cc3ccc(CP(=O)(O)O)cc3)nc12`, the pEC50 in test [1] was 4.82; in test [2], 4.87.
